Bfl-1 A1 inh: inhibitors of the anti-apoptotic protein A1, read as caspase activation; MEF A1-2A-BIM cells, Caspase-Glo 3/7 luminescence, 3 h; percent of clofoctol response, vehicle zero; caspase activation, % (test concentration not listed); 330,000 compounds, 0.066% hits; AID 2462;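 active means over half of replicate activation scores above 10%, or exactly half above 10 with the replicate mean above 10; inconclusive means replicate mean below 10 yet half the replicates above 10; inactive means over half of replicates below 10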
CSC inhib: blocks cancer stem cells; AID 2717; 300,000 compounds, 1.1% hits; inhibition, % at 7.5 µM; cancer stem cell-like cells viability, luminescence; in the data active means inhibition above about 75%; inconclusive means no clear call, values can overlap the other calls; tested in HMLE shEcad cells
Calb FLC: C. albicans growth modulation with fluconazole; AID 1979; 300,000 compounds, 0.57% hits; C. albicans CaCi-2 + fluconazole, Alamar Blue growth, 48 h; growth inhibition, % (no concentration beside the values);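 active means growth inhibition above about 58% in most replicates, limit read from the data, passing the limit was not always enough; inconclusive means exactly half the replicates above a set limit; inactive means most replicates below a set limit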;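 further: all wells also contain fluconazole at 8 µg/ml as a sub-toxic cotreatment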
T cruzi inh: T. cruzi replication inhibition; 300,000 compounds, 1.4% hits; AID 1885; T. cruzi beta-gal in NIH3T3, luminescence, 90 h; inhibition, % (no concentration beside the values);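 active means mean inhibition across valid replicates above about 55%, limit read from the data; inconclusive means mean below that limit but half or more replicates reach it; inactive means mean below it, under half of replicates reach it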;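 further: signal also drops with host cell toxicity which is not excluded here; higher percent means less beta-gal luminescence so fewer parasites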
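Incubation – ≥90 h infection period, 3 h prior cell attachment · System – NIH/3T3 fibroblasts plus reporter T. cruzi · Doses – compound pinned at 50 nL/well, DMSO · Read-out basis – percent inhibition of parasite-derived β-gal signal · Signal – luminescent β-galactosidase signal after 60 min lysis · Also added – 5000 T. cruzi trypomastigotes/well · Medium – Low-serum DMEM with 2% FBS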
H9c2 TAG inh: reduces triacylglycerol accumulation in H9c2 cells | Nile Red lipid (TAG) fluorescence; cells loaded with 200 µM oleic acid | 230,000 compounds, 0.66% hits | AID 651582 | inhibition, % at 12.5 µM;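 active means pattern-corrected inhibition of lipid staining of at least 50% with the nuclear-stain viability signal not falling by more than 50%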
Beta apoptosis: beta cell apoptosis inhibition. 300,000 compounds, 0.8% hits. INS-1E cytokine-induced death, ATP luminescence, 48 h; percent of positive-control rescue, neutral wells zero. protection from apoptosis, % (concentration not given with the values);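 active means Every replicate reaches about 75%, or at least half do and their mean reaches it too, limit read from the data; inconclusive means At least half of replicates reach the limit but their mean does not; inactive means Under half of replicates reach the limit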;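 further: higher means more ATP so stronger rescue from cytokine killing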
Each line names hits and unclear results; the compound was inactive in the other large screens. This is a sample that favours compounds with a hit; in the whole collection about 3.1% have one here.

CN(C)CCNC(=O)CNC(=S)N(CCCN1CCOCC1)Cc1cccs1	none
Cc1oc(-c2ccccc2F)nc1CS(=O)(=O)CC(=O)NCc1ccccc1Cl	none
CCc1ccc(C2CC(c3cccc(Cl)c3)n3nc(N)nc3N2)cc1 (stereo unspecified)	Beta apoptosis 105.4
O=C(Nc1cccc([N+](=O)[O-])c1)C12CC3CC(C1)CC(n1cnc([N+](=O)[O-])n1)(C3)C2	T cruzi inh 64
CC1CCc2c(sc3nc(CN4CCOCC4)nc(Sc4ccccc4)c23)C1 (stereo unspecified)	CSC inhib 84.3 (no result: H9c2 TAG inh)
CCc1ccccc1NC(=O)COC(=O)C1C2CC3OC(=O)C1C3C2 (stereo unspecified)	none (no result: H9c2 TAG inh)
CC(C)n1cc(CN2CCCC(CNS(=O)(=O)c3cccc4cccnc34)C2)cn1 (stereo unspecified)	T cruzi inh 64.3 (no result: Beta apoptosis)
Cc1c(OCC(=O)NCc2ccccn2)ccc2c(-c3ccccc3)cc(=O)oc12	none (no result: H9c2 TAG inh)
NC(=O)CC(NC(=O)c1ccc(Br)cc1)c1ccc(N2CCN(c3ccccc3)CC2)c([N+](=O)[O-])c1 (stereo unspecified)	none (no result: Beta apoptosis)
Cc1nn(-c2ccccc2)c(N2CCCC2)c1/C=N/NC(=O)c1ccccc1O	Calb FLC 91 (no result: H9c2 TAG inh)
O=C(Cc1ccccc1)Nc1nonc1NC(=O)c1ccccc1	Calb FLC 80.6
CN(CC(=O)N(C)CC(=O)Nc1c(Cl)cccc1Cl)Cc1ccccc1F	none (no result: Calb FLC, T cruzi inh)
O=S(=O)(Nc1ccc(N=Nc2ccccc2)cc1)c1ccccc1	none (no result: CSC inhib, H9c2 TAG inh)
Cc1ccc(C(=O)Nc2nc(-c3ccccn3)cs2)o1	none
CCCCn1c(SCC(=O)Nc2nnc(CC)s2)nc2ccccc2c1=O	none (no result: H9c2 TAG inh)
Cc1cc(C)n(-c2cc(N3CCN(S(=O)(=O)c4ccc(Br)cc4)CC3)ccc2[N+](=O)[O-])n1	none (no result: H9c2 TAG inh)
CC(=O)c1cccc(S(=O)(=O)N2CCC(C(=O)Nc3cccc(C(=O)NC4CC4)c3)CC2)c1	none (no result: Calb FLC, T cruzi inh)
CN(/N=C/c1cc(Br)cc(Br)c1O)c1cccc(C(F)(F)F)n1	CSC inhib 103, Beta apoptosis inconclusive (no result: H9c2 TAG inh)
CC(NC(=O)/C=C/c1ccccc1[N+](=O)[O-])C1CC2CCC1C2 (stereo unspecified)	none (no result: CSC inhib, H9c2 TAG inh)
CCN(CC)c1ccc(/C=N/NC(=S)NCc2ccccc2)c(O)c1	Beta apoptosis 83
COCCn1nnnc1C(C(C)C)N(Cc1ccccc1)Cc1cc2cc(OC)ccc2[nH]c1=O (stereo unspecified)	none (no result: Bfl-1 A1 inh, CSC inhib, Calb FLC, T cruzi inh, Beta apoptosis)
C=CCN(C(=O)CSC1=NC(=O)CN1C(C)=O)c1nc(C)c(-c2ccccc2)s1	T cruzi inh 70.2 (no result: H9c2 TAG inh)
CN1/C(=C\C(=O)C[n+]2ccc(C(=O)c3ccccc3)cc2)C(C)(C)c2ccccc21	Calb FLC 98, Beta apoptosis 103
Cc1cc(C)n(C(=O)COc2ccccc2[N+](=O)[O-])n1	none
CCCc1[nH]c2ccc(C#N)cc2c1CCC	CSC inhib 82.0
OC(CN1CCN(c2ccccn2)CC1)Cn1c2ccc(Cl)cc2c2cc(Cl)ccc21 (stereo unspecified)	CSC inhib 105.3
CCOC(=O)C(=O)Nc1ccc(F)cc1	none
C/C(=N\NC(=O)c1cc(-c2cccnc2)nc2ccccc12)c1ccc(O)cc1O	CSC inhib 100.0, Calb FLC inconclusive, Beta apoptosis 90.5 (no result: H9c2 TAG inh)
C(=N\Nc1nncc2ccccc12)/c1ccccn1	Beta apoptosis 98 (no result: H9c2 TAG inh)
NS(=O)(=O)c1ccc(N2N=C(c3ccccc3)CC2c2cccc(F)c2)cc1 (stereo unspecified)	none (no result: H9c2 TAG inh)
O=C(O)c1ccc(Oc2ccc(C(F)(F)F)cn2)cc1	none (no result: Beta apoptosis)
CC(CNC(=O)c1ccc(OC2CCN(Cc3ccccn3)CC2)cc1)Oc1cccnc1 (stereo unspecified)	Beta apoptosis 99.9
NC(=O)c1c(NC(=O)CCCn2cnc([N+](=O)[O-])n2)sc2c1CCCC2	T cruzi inh 60.1
Cc1[nH]n(C(C)(C)C)c(=O)c1Sc1ccc(Cl)cc1	T cruzi inh 61
CCOC(=O)C(C(C)=O)c1c(Br)c(O)c(O)c2c(C(=O)c3ccc(C)cc3)coc12 (stereo unspecified)	CSC inhib 103, Beta apoptosis 95 (no result: H9c2 TAG inh)
CCc1cc2c(nc1CC)CCN(CC/C(C)=N/O[C@@H](C)c1cc(-c3c(C)cc(C)cc3C)no1)C2	none (no result: H9c2 TAG inh)
CN(C)CCCN(C(=O)COc1ccccc1)c1nc2cc3c(cc2s1)OCO3	none
CCOc1ccccc1NC(=O)c1nc(S(=O)(=O)Cc2ccccc2)ncc1Cl	none (no result: Bfl-1 A1 inh, CSC inhib, H9c2 TAG inh, Beta apoptosis)
Cc1ccc(-c2nnc(N3CCC(C)CC3)c3ccccc23)cc1C	CSC inhib 96
CC(C)Oc1ccc(S(=O)(=O)N2CCOCC2)cc1NC(=O)c1cccc(S(=O)(=O)N2CCCC2)c1	none (no result: Bfl-1 A1 inh, CSC inhib, Calb FLC, T cruzi inh, Beta apoptosis)
N#Cc1c2ccc([N+](=O)[O-])cc2[n+]([O-])n1-c1ccccc1	Beta apoptosis 101.4 (no result: CSC inhib, Calb FLC, T cruzi inh)
Cn1[nH]cc(C=NC(N)=O)c1=O	none (no result: Bfl-1 A1 inh, CSC inhib, Calb FLC, T cruzi inh, Beta apoptosis)
Cc1ccc2c(c1)NC(=O)c1cc([N+](=O)[O-])ccc1O2	none
N#CCCN(C(=O)COC(=O)c1ccc(S(=O)(=O)N2CCCC2)cc1)c1cccc(Cl)c1	none (no result: Calb FLC, T cruzi inh)
O=C(CNCCc1ccc(Cl)cc1)Nc1ccc(C(=O)N2CCCCC2)cc1	T cruzi inh 61.5 (no result: H9c2 TAG inh)
CN(C)CCCn1c2c(c(SCC(=O)Nc3ccc4c(c3)OCCO4)nc1=O)CCCC2	none (no result: Bfl-1 A1 inh, CSC inhib, Calb FLC, T cruzi inh, Beta apoptosis)
O=C(Nc1cccc(NC(=O)c2ccccc2Cl)c1)c1ccco1	none
COc1c(Br)cc(Br)cc1C(=O)Nc1ccccc1N1CCCC1	none (no result: H9c2 TAG inh)
COc1ccc(CN2CCCC(C(=O)c3ccc(Cl)cc3)C2)cc1Cn1cccn1 (stereo unspecified)	T cruzi inh 64.3
CC(=O)Nc1ccc(Br)c2ccccc12	none (no result: H9c2 TAG inh)
C/C(=N\NC(=O)CCC(=O)Nc1ccc(C)c(C)c1)C1CC1	Calb FLC 123 (no result: T cruzi inh)
Cc1c(C(=O)NCCN2CCOCC2)oc2ccc(Br)cc12	none (no result: CSC inhib)
O=C(Nc1cccc(C(F)(F)F)c1)C1CC(=O)N(CCc2ccccc2)C1 (stereo unspecified)	none (no result: Calb FLC, T cruzi inh)
CCOC(=O)c1c(NC(=O)C2=C(C)NC(=S)NC2c2ccccc2C(F)(F)F)sc(C)c1C (stereo unspecified)	T cruzi inh 62 (no result: H9c2 TAG inh)
CCc1ccc2[nH]c(C(=O)N(C)c3ccc(F)cc3F)cc2c1	none (no result: H9c2 TAG inh)
C=CCn1c(SCC(=O)Nc2sccc2C(N)=O)nc2ccc(Cl)cc2c1=O	none
C[C@H](CO)N1C[C@H](C)[C@@H](CN(C)C(=O)Nc2ccc(C(F)(F)F)cc2)Oc2c(NC(=O)Nc3ccc(C(F)(F)F)cc3)cccc2C1=O	CSC inhib 106 (no result: Calb FLC, T cruzi inh)
CCOc1ccc2nc(NC(=O)C3CCCN(S(=O)(=O)c4cccs4)C3)sc2c1 (stereo unspecified)	T cruzi inh 61 (no result: CSC inhib)
O=C(N/N=C\c1cccc(F)c1)c1ccc(Cn2cc(Br)c([N+](=O)[O-])n2)o1	T cruzi inh 68 (no result: H9c2 TAG inh)
OC(c1ccco1)c1nc(-c2ccc(F)c(Cl)c2)cs1 (stereo unspecified)	none (no result: Bfl-1 A1 inh, CSC inhib, Calb FLC, T cruzi inh, Beta apoptosis)
O=C(O)C1=C[C@H](c2csc3ccccc23)C[C@H](OCc2ccc(CO)cc2)O1	none
CCOC(=O)/C(=N\Nc1cccc(C(F)(F)F)c1)N(CCOC)CCOC	none (no result: H9c2 TAG inh)
N#C/C(=C/c1ccc(N2CCCCCC2)o1)c1ccc(F)cc1	T cruzi inh 58.1

Assay outcomes deposited in PubChem BioAssay by several laboratories.
